In ChEMBL document CHEMBL4706590, “Design and characterization of cereblon-mediated androgen receptor proteolysis-targeting chimeras” (Eur J Med Chem, 2020):

test system: VCaP; assay: Antiproliferative activity against human VCaP cells assessed as reduction in cell viability after 6 days by CellTiter-Glo assay; format: functional; settings: 144 h, time 6 day
In short: (§1)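 LNCaP seeded at 1.5 × 10³ and VCaP at 4 × 10³ cells per well in 96-well plates. Cells grown in IMDM with 10% FBS and antibiotic-antimycotic at 37 °C, 5% CO2, with DMSO as vehicle. IC50 from nonlinear regression of log(inhibitor) versus response.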

Row | SMILES | CC50
1 | CC1(C)[C@H](NC(=O)c2ccc(N3CCN(CCOC4CCN(C(=O)CNc5ccc6nnn(C7CCC(=O)NC7=O)c(=O)c6c5)CC4)CC3)cc2)C(C)(C)[C@H]1Oc1ccc(C#N)c(Cl)c1 (some centres undefined) | 0.057 µM
2 | CC1(C)[C@H](NC(=O)c2ccc(N3CCN(CCC4CCN(C(=O)C5CCN(c6ccc7nnn(C8CCC(=O)NC8=O)c(=O)c7c6)CC5)CC4)CC3)cc2)C(C)(C)[C@H]1Oc1ccc(C#N)c(Cl)c1 (some centres undefined) | 0.052 µM
3 | CC1(C)[C@H](NC(=O)c2ccc(N3CCN(CCC4CCN(C(=O)CNc5ccc6nnn(C7CCC(=O)NC7=O)c(=O)c6c5)CC4)CC3)cc2)C(C)(C)[C@H]1Oc1ccc(C#N)c(Cl)c1 (some centres undefined) | 0.107 µM
4 | CC1(C)[C@H](NC(=O)c2ccc(N3CCN(CC4CCN(C(=O)C5CCN(c6ccc7nnn(C8CCC(=O)NC8=O)c(=O)c7c6)CC5)CC4)CC3)cc2)C(C)(C)[C@H]1Oc1ccc(C#N)c(Cl)c1 (some centres undefined) | 0.045 µM
5 | CC1(C)[C@H](NC(=O)c2ccc(N3CCN(CCC4CCN(c5ccc6nnn(C7CCC(=O)NC7=O)c(=O)c6c5)CC4)CC3)cc2)C(C)(C)[C@H]1Oc1ccc(C#N)c(Cl)c1 (some centres undefined) | 0.12 µM

test system: LNCaP; assay: Antiproliferative activity against human LNCaP cells assessed as reduction in cell viability after 6 days by CellTiter-Glo assay; format: functional; settings: 144 h, time 6 day; in short: as §1

Row | SMILES | CC50
6 | CC1(C)[C@H](NC(=O)c2ccc(N3CCN(CCOC4CCN(C(=O)CNc5ccc6nnn(C7CCC(=O)NC7=O)c(=O)c6c5)CC4)CC3)cc2)C(C)(C)[C@H]1Oc1ccc(C#N)c(Cl)c1 (some centres undefined) | 0.852 µM
7 | CC1(C)[C@H](NC(=O)c2ccc(N3CCN(CCC4CCN(C(=O)C5CCN(c6ccc7nnn(C8CCC(=O)NC8=O)c(=O)c7c6)CC5)CC4)CC3)cc2)C(C)(C)[C@H]1Oc1ccc(C#N)c(Cl)c1 (some centres undefined) | 0.316 µM
8 | CC1(C)[C@H](NC(=O)c2ccc(N3CCN(CCC4CCN(C(=O)CNc5ccc6nnn(C7CCC(=O)NC7=O)c(=O)c6c5)CC4)CC3)cc2)C(C)(C)[C@H]1Oc1ccc(C#N)c(Cl)c1 (some centres undefined) | 1.09 µM
9 | CC1(C)[C@H](NC(=O)c2ccc(N3CCN(CC4CCN(C(=O)C5CCN(c6ccc7nnn(C8CCC(=O)NC8=O)c(=O)c7c6)CC5)CC4)CC3)cc2)C(C)(C)[C@H]1Oc1ccc(C#N)c(Cl)c1 (some centres undefined) | 0.108 µM
10 | CC1(C)[C@H](NC(=O)c2ccc(N3CCN(CCC4CCN(c5ccc6nnn(C7CCC(=O)NC7=O)c(=O)c6c5)CC4)CC3)cc2)C(C)(C)[C@H]1Oc1ccc(C#N)c(Cl)c1 (some centres undefined) | 0.449 µM

molecular target: T1, Protein cereblon/Androgen receptor (Homo sapiens, UniProt P10275+Q96SW2); assay: Protac activity at CRBN/AR in human LNCaP cells assessed as AR degradation at 0.1 uM by western blotting analysis relative to control; format: cell-based; settings: not given
T1 sequence (P10275 whole entry, looked up): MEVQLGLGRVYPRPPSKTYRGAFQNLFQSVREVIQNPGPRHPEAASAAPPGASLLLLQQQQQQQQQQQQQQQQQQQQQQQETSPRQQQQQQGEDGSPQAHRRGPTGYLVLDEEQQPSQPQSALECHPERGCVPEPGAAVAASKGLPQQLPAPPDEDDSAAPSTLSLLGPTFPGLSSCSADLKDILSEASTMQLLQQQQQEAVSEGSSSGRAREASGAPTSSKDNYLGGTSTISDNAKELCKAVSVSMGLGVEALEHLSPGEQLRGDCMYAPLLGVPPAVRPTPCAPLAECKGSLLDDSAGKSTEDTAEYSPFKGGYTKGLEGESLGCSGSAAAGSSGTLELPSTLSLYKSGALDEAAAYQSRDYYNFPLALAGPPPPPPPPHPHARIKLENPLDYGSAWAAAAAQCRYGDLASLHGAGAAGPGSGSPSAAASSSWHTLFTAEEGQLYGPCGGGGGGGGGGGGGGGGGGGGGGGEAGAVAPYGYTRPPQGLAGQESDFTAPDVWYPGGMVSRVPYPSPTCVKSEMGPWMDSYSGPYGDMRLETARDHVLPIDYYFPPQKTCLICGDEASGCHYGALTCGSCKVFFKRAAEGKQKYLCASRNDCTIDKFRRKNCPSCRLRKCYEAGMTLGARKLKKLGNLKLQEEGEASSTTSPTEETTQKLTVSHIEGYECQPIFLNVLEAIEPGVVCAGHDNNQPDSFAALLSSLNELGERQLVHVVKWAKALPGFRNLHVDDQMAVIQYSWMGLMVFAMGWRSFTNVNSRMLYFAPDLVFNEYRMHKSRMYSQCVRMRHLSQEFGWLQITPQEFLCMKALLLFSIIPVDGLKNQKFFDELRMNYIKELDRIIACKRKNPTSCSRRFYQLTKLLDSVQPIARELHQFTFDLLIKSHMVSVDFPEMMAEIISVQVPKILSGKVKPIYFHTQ
T1 sequence (Q96SW2 whole entry, looked up): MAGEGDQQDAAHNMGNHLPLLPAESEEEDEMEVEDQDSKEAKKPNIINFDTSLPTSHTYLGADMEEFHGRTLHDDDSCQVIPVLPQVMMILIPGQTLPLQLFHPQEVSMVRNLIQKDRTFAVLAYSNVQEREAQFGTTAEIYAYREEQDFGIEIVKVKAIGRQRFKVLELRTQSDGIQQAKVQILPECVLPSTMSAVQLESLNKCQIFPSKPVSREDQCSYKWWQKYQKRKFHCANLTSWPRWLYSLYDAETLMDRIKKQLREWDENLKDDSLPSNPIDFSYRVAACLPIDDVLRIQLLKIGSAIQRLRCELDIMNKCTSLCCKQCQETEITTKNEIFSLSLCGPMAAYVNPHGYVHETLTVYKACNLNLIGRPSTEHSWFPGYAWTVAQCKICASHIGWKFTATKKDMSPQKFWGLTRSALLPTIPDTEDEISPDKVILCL
In short: (§2)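 LNCaP (IMDM) or 22RV1 (RPMI 1640) cells with 10% FBS at 37 °C, 5% CO2, treated with DMSO vehicle as control. Cells lysed in RIPA buffer (50 mM Tris-HCl pH 7.5, 150 mM NaCl, 1% Triton X-100, 0.1% SDS, 0.5% deoxycholate, protease inhibitors). Protein quantified by Bradford assay. Immunoblotted for AR with tubulin as loading control, HRP chemiluminescence detection.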

Row | Activity | SMILES
11 | 77% | CC1(C)[C@H](NC(=O)c2ccc(N3CCN(CCOC4CCN(C(=O)CNc5ccc6nnn(C7CCC(=O)NC7=O)c(=O)c6c5)CC4)CC3)cc2)C(C)(C)[C@H]1Oc1ccc(C#N)c(Cl)c1 (some centres undefined)
12 | 7% | CC1(C)[C@H](NC(=O)c2ccc(N3CCN(CCC4CCN(C(=O)CNc5ccc6nnn(C7CCC(=O)NC7=O)c(=O)c6c5)CC4)CC3)cc2)C(C)(C)[C@H]1Oc1ccc(C#N)c(Cl)c1 (some centres undefined)

Further lines, the molecule ahead of its results:

Row | SMILES | Activity
13 | CC1(C)[C@H](NC(=O)c2ccc(N3CCN(CCC4CCN(C(=O)C5CCN(c6ccc7nnn(C8CCC(=O)NC8=O)c(=O)c7c6)CC5)CC4)CC3)cc2)C(C)(C)[C@H]1Oc1ccc(C#N)c(Cl)c1 (some centres undefined) | 77%
14 | CC1(C)[C@H](NC(=O)c2ccc(N3CCN(CC4CCN(C(=O)C5CCN(c6ccc7nnn(C8CCC(=O)NC8=O)c(=O)c7c6)CC5)CC4)CC3)cc2)C(C)(C)[C@H]1Oc1ccc(C#N)c(Cl)c1 (some centres undefined) | 90%
15 | CC1(C)[C@H](NC(=O)c2ccc(N3CCN(CCC4CCN(c5ccc6nnn(C7CCC(=O)NC7=O)c(=O)c6c5)CC4)CC3)cc2)C(C)(C)[C@H]1Oc1ccc(C#N)c(Cl)c1 (some centres undefined) | 51%

test system: not listed separately; assay: Metabolic stability in mouse liver microsomes assessed as compound remaining at 1 uM after 30 mins in presence of NADPH-regenerating system; format: ADME, Microsome; settings: read-out: Stabilty
In short: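 Mouse liver microsomes at 0.5 mg protein/mL in 100 mM PBS, pH 7.4. Reaction started with NADPH-regenerating solution (1.3 mM NADP+, 3.3 mM glucose-6-phosphate, 0.4 U/mL G6PDH, 3.3 mM MgCl2). Incubated 30 min at 37 °C, stopped with ice-cold acetonitrile, centrifuged. Percent remaining reported as mean ± SD, n = 3.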

Row | remaining at 0.5 h, 1 µM | SMILES
16 | 31.2% | CC1(C)[C@H](NC(=O)c2ccc(N3CCN(CCOC4CCN(C(=O)CNc5ccc6nnn(C7CCC(=O)NC7=O)c(=O)c6c5)CC4)CC3)cc2)C(C)(C)[C@H]1Oc1ccc(C#N)c(Cl)c1 (some centres undefined)
17 | 0.56% | CC1(C)[C@H](NC(=O)c2ccc(N3CCN(CCC4CCN(C(=O)CNc5ccc6nnn(C7CCC(=O)NC7=O)c(=O)c6c5)CC4)CC3)cc2)C(C)(C)[C@H]1Oc1ccc(C#N)c(Cl)c1 (some centres undefined)

More lines, now with the values behind:

Row | SMILES | remaining at 0.5 h, 1 µM
18 | CC1(C)[C@H](NC(=O)c2ccc(N3CCN(CCC4CCN(C(=O)C5CCN(c6ccc7nnn(C8CCC(=O)NC8=O)c(=O)c7c6)CC5)CC4)CC3)cc2)C(C)(C)[C@H]1Oc1ccc(C#N)c(Cl)c1 (some centres undefined) | 93.7%
19 | CC1(C)[C@H](NC(=O)c2ccc(N3CCN(CC4CCN(C(=O)C5CCN(c6ccc7nnn(C8CCC(=O)NC8=O)c(=O)c7c6)CC5)CC4)CC3)cc2)C(C)(C)[C@H]1Oc1ccc(C#N)c(Cl)c1 (some centres undefined) | 74.3%
20 | CC1(C)[C@H](NC(=O)c2ccc(N3CCN(CCC4CCN(c5ccc6nnn(C7CCC(=O)NC7=O)c(=O)c6c5)CC4)CC3)cc2)C(C)(C)[C@H]1Oc1ccc(C#N)c(Cl)c1 (some centres undefined) | 86.7%

molecular target: T1, Protein cereblon/Androgen receptor; assay: Protac activity at CRBN/AR in human LNCaP cells assessed as AR degradation at 1 uM by Western blotting analysis relative to control; format: cell-based; settings: not given; in short: as §2

Row | Activity | SMILES
21 | 95% | CC1(C)[C@H](NC(=O)c2ccc(N3CCN(CCOC4CCN(C(=O)CNc5ccc6nnn(C7CCC(=O)NC7=O)c(=O)c6c5)CC4)CC3)cc2)C(C)(C)[C@H]1Oc1ccc(C#N)c(Cl)c1 (some centres undefined)
22 | 87% | CC1(C)[C@H](NC(=O)c2ccc(N3CCN(CCC4CCN(C(=O)CNc5ccc6nnn(C7CCC(=O)NC7=O)c(=O)c6c5)CC4)CC3)cc2)C(C)(C)[C@H]1Oc1ccc(C#N)c(Cl)c1 (some centres undefined)

The remaining lines, values behind:

Row | SMILES | Activity
23 | CC1(C)[C@H](NC(=O)c2ccc(N3CCN(CCC4CCN(C(=O)C5CCN(c6ccc7nnn(C8CCC(=O)NC8=O)c(=O)c7c6)CC5)CC4)CC3)cc2)C(C)(C)[C@H]1Oc1ccc(C#N)c(Cl)c1 (some centres undefined) | 93%
24 | CC1(C)[C@H](NC(=O)c2ccc(N3CCN(CC4CCN(C(=O)C5CCN(c6ccc7nnn(C8CCC(=O)NC8=O)c(=O)c7c6)CC5)CC4)CC3)cc2)C(C)(C)[C@H]1Oc1ccc(C#N)c(Cl)c1 (some centres undefined) | 89%
25 | CC1(C)[C@H](NC(=O)c2ccc(N3CCN(CCC4CCN(c5ccc6nnn(C7CCC(=O)NC7=O)c(=O)c6c5)CC4)CC3)cc2)C(C)(C)[C@H]1Oc1ccc(C#N)c(Cl)c1 (some centres undefined) | 94%

molecular target: T1, Protein cereblon/Androgen receptor; assay: Protac activity at CRBN/AR in human LNCaP cells assessed as AR degradation at 10 uM by Western blotting analysis relative to control; format: cell-based; settings: not given; in short: as §2

Row | Activity | SMILES
26 | 88% | CC1(C)[C@H](NC(=O)c2ccc(N3CCN(CCOC4CCN(C(=O)CNc5ccc6nnn(C7CCC(=O)NC7=O)c(=O)c6c5)CC4)CC3)cc2)C(C)(C)[C@H]1Oc1ccc(C#N)c(Cl)c1 (some centres undefined)
27 | 83% | CC1(C)[C@H](NC(=O)c2ccc(N3CCN(CCC4CCN(C(=O)CNc5ccc6nnn(C7CCC(=O)NC7=O)c(=O)c6c5)CC4)CC3)cc2)C(C)(C)[C@H]1Oc1ccc(C#N)c(Cl)c1 (some centres undefined)

The next lines start with the molecule.

Row | SMILES | Activity
28 | CC1(C)[C@H](NC(=O)c2ccc(N3CCN(CCC4CCN(C(=O)C5CCN(c6ccc7nnn(C8CCC(=O)NC8=O)c(=O)c7c6)CC5)CC4)CC3)cc2)C(C)(C)[C@H]1Oc1ccc(C#N)c(Cl)c1 (some centres undefined) | 99%
29 | CC1(C)[C@H](NC(=O)c2ccc(N3CCN(CC4CCN(C(=O)C5CCN(c6ccc7nnn(C8CCC(=O)NC8=O)c(=O)c7c6)CC5)CC4)CC3)cc2)C(C)(C)[C@H]1Oc1ccc(C#N)c(Cl)c1 (some centres undefined) | 94%
